{"source": "ChEMBL document CHEMBL4118021", "about": "“Studies of TAK1-centered polypharmacology with novel covalent TAK1 inhibitors” (Bioorg Med Chem, 2017)", "key": {"[1]": {"molecular_target": "Proteasome activator complex subunit 1 (Homo sapiens) (UniProt Q06323)", "sequence (Q06323 whole entry, one chain of several)": "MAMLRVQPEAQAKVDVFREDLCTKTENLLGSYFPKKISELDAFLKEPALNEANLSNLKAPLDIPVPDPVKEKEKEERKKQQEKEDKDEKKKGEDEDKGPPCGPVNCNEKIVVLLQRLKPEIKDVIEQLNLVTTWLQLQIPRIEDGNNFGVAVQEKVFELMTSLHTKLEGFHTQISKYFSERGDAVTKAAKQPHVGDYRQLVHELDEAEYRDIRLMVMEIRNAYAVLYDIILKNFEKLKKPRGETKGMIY", "assay": "Binding affinity to PSME1 in human NCI-H23 cells at 1 uM by mass spectrometry based pull down assay", "type": "cell-based"}, "[2]": {"molecular_target": "Bridging integrator 3 (Homo sapiens) (UniProt Q9NQY0)", "assay": "Binding affinity to BIN3 in human NCI-H23 cells at 1 uM by mass spectrometry based pull down assay", "type": "cell-based"}, "[3]": {"molecular_target": "WD repeat and HMG-box DNA-binding protein 1 (Homo sapiens) (UniProt O75717)", "sequence (O75717 whole entry)": "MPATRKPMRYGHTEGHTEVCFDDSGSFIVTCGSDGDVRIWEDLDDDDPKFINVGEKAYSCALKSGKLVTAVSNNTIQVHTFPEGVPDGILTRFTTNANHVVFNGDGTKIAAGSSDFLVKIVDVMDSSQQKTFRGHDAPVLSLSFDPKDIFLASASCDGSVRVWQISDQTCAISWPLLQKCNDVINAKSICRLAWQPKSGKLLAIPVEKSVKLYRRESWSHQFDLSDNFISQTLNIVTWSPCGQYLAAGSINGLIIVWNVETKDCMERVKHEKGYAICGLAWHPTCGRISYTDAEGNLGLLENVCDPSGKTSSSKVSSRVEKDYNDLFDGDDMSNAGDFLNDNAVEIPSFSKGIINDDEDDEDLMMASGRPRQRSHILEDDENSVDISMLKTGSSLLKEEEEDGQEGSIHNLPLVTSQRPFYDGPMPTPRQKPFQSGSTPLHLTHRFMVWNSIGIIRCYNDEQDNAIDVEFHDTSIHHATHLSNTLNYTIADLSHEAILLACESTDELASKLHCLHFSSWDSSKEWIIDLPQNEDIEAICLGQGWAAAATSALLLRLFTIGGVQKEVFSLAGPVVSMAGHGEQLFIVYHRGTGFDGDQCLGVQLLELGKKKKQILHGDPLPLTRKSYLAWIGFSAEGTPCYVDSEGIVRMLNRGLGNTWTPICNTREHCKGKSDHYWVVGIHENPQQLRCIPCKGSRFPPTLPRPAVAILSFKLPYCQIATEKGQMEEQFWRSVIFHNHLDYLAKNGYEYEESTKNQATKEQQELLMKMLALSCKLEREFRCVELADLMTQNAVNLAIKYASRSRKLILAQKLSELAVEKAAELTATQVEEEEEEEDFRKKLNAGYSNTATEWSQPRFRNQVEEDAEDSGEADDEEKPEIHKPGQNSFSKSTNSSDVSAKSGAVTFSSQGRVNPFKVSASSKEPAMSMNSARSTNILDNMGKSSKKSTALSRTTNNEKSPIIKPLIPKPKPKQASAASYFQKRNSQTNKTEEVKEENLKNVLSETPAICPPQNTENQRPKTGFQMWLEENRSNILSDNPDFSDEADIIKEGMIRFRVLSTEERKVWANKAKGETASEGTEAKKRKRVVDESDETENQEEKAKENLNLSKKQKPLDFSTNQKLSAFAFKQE", "assay": "Binding affinity to WDHD1 in human NCI-H23 cells at 1 uM by mass spectrometry based pull down assay", "type": "cell-based"}, "[4]": {"molecular_target": "Coatomer subunit beta (Homo sapiens) (UniProt P53618)", "assay": "Binding affinity to COPB1 in human NCI-H23 cells at 1 uM by mass spectrometry based pull down assay", "type": "cell-based"}, "[5]": {"molecular_target": "E3 ubiquitin-protein ligase UBR4 (Homo sapiens) (UniProt Q5T4S7)", "assay": "Binding affinity to UBR4 in human NCI-H23 cells at 1 uM by mass spectrometry based pull down assay", "type": "cell-based"}, "[6]": {"molecular_target": "Peroxiredoxin-6 (Homo sapiens) (UniProt P30041)", "assay": "Binding affinity to PRDX6 in human NCI-H23 cells at 1 uM by mass spectrometry based pull down assay", "type": "cell-based"}, "[7]": {"molecular_target": "Pyrroline-5-carboxylate reductase 2 (Homo sapiens) (UniProt Q96C36)", "assay": "Binding affinity to PYCR2 in human NCI-H23 cells at 1 uM by mass spectrometry based pull down assay", "type": "cell-based"}, "[8]": {"molecular_target": "Actin-related protein 2/3 complex subunit 5 (Homo sapiens) (UniProt O15511)", "assay": "Binding affinity to ARPC5 in human NCI-H23 cells at 1 uM by mass spectrometry based pull down assay", "type": "cell-based"}, "[9]": {"molecular_target": "Nuclear receptor-binding factor 2 (Homo sapiens) (UniProt Q96F24)", "assay": "Binding affinity to NRBF2 in human NCI-H23 cells at 1 uM by mass spectrometry based pull down assay", "type": "cell-based"}, "[10]": {"molecular_target": "Deaminated glutathione amidase (Homo sapiens) (UniProt Q86X76)", "assay": "Binding affinity to NIT1 in human NCI-H23 cells at 1 uM by mass spectrometry based pull down assay", "type": "cell-based"}, "[11]": {"molecular_target": "Signal transducer and activator of transcription 1-alpha/beta (Homo sapiens) (UniProt P42224)", "assay": "Binding affinity to STAT1 in human NCI-H23 cells at 1 uM by mass spectrometry based pull down assay", "type": "cell-based"}, "[12]": {"molecular_target": "Cyclin-dependent kinase 5 (Homo sapiens) (UniProt Q00535)", "sequence (Q00535 whole entry, looked up)": "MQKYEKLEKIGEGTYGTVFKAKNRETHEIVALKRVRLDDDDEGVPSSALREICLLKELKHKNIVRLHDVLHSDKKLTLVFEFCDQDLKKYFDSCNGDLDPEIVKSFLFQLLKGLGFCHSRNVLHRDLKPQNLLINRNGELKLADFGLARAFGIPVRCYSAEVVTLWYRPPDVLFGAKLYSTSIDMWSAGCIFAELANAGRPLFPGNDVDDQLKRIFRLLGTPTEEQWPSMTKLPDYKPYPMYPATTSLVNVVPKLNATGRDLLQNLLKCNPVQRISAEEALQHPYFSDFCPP", "assay": "Binding affinity to CDK5 in human NCI-H23 cells at 1 uM by mass spectrometry based pull down assay", "type": "cell-based"}, "[13]": {"molecular_target": "T-complex protein 1 subunit theta (Homo sapiens) (UniProt P50990)", "sequence (P50990 whole entry, one chain of several)": "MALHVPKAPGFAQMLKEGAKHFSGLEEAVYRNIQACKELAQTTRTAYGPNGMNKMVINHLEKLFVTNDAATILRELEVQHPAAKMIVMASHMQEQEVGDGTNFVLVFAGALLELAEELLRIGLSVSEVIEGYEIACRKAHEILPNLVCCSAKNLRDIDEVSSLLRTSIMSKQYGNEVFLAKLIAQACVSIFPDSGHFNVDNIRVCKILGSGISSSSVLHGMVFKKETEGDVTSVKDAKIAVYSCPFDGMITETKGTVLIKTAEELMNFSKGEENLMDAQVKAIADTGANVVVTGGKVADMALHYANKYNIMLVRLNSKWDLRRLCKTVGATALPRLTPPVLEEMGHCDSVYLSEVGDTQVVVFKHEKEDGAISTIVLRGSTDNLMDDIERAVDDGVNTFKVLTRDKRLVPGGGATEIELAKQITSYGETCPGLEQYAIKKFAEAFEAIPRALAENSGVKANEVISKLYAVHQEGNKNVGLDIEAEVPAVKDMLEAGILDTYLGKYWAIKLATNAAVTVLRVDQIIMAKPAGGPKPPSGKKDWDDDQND", "assay": "Binding affinity to CCT8 in human NCI-H23 cells at 1 uM by mass spectrometry based pull down assay", "type": "cell-based"}, "[14]": {"molecular_target": "Glycogen synthase kinase-3 beta (Homo sapiens) (UniProt P49841)", "assay": "Binding affinity to GSK3B in human NCI-H23 cells at 1 uM by mass spectrometry based pull down assay", "type": "cell-based"}, "[15]": {"molecular_target": "Thioredoxin (Homo sapiens) (UniProt P10599)", "assay": "Binding affinity to TXN in human NCI-H358 cells at 1 uM by mass spectrometry based pull down assay", "type": "cell-based"}, "[16]": {"molecular_target": "WD repeat and HMG-box DNA-binding protein 1 (Homo sapiens) (UniProt O75717)", "assay": "Binding affinity to WDHD1 in human NCI-H358 cells at 1 uM by mass spectrometry based pull down assay", "type": "cell-based"}, "[17]": {"molecular_target": "80S Ribosome (Homo sapiens) (UniProt P08865+P42677+P62753+P15880+P23396+P61247+P62701+P22090+P46782+P62081+P62241+P46781+P46783+P62280+P25398+P62277+P62263+P62841+P62244+P62249+P08708+P62269+P39019+P60866+P63220+P62266+P62847+P62851+P62854+P62979+P62857+P62273+P62861+P39023+P36578+P46777+Q02878+P18124+P62424+P62917+P32969+P27635+P62906+P62913+P30050+P26373+P40429+P50914+P61313+P18621+Q07020+Q02543+P84098+P46778+P35268+P62829+P62750+P83731+P61254+P61353+P46776+P46779+P47914+P62888+P62899+P62910+P49207+P42766+P18077+Q9Y3U8+P83881+P61927+P61513+P63173+P62891+P62945+P05388+P05386)", "assay": "Binding affinity to RPL26 in human NCI-H358 cells at 1 uM by mass spectrometry based pull down assay", "type": "cell-based"}, "[18]": {"molecular_target": "ATP-dependent 6-phosphofructokinase, liver type (Homo sapiens) (UniProt P17858)", "sequence (P17858 whole entry)": "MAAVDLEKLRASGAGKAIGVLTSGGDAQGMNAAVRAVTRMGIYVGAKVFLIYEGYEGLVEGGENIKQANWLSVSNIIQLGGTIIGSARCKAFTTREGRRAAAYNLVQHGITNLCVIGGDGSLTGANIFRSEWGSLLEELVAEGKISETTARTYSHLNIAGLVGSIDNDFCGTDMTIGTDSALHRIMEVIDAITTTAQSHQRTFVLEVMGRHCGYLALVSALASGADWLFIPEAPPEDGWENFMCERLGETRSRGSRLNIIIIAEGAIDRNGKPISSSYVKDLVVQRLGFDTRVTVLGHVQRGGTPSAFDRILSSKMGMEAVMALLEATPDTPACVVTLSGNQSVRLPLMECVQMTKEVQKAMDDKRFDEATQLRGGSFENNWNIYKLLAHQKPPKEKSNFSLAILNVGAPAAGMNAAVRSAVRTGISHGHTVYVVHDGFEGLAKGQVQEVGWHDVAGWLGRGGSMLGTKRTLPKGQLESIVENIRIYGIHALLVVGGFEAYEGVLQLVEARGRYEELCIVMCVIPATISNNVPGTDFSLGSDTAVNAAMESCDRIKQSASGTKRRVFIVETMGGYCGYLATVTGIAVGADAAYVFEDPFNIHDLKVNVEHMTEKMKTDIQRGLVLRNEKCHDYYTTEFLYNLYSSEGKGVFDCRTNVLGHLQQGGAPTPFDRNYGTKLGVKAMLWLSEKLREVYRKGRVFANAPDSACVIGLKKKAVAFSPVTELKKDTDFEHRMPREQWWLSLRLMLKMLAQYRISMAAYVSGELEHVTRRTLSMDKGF", "assay": "Binding affinity to PFKL in human NCI-H358 cells at 1 uM by mass spectrometry based pull down assay", "type": "cell-based"}, "[19]": {"molecular_target": "Protein SET (Homo sapiens) (UniProt Q01105)", "assay": "Binding affinity to SET in human NCI-H358 cells at 1 uM by mass spectrometry based pull down assay", "type": "cell-based"}, "[20]": {"molecular_target": "Heterogeneous nuclear ribonucleoprotein D0 (Homo sapiens) (UniProt Q14103)", "assay": "Binding affinity to HNRNPD in human NCI-H358 cells at 1 uM by mass spectrometry based pull down assay", "type": "cell-based"}, "[21]": {"molecular_target": "DnaJ homolog subfamily A member 1 (Homo sapiens) (UniProt P31689)", "assay": "Binding affinity to DNAJA1 in human NCI-H358 cells at 1 uM by mass spectrometry based pull down assay", "type": "cell-based"}, "[22]": {"molecular_target": "Vesicle-trafficking protein SEC22b (Homo sapiens) (UniProt O75396)", "assay": "Binding affinity to SEC22B in human NCI-H358 cells at 1 uM by mass spectrometry based pull down assay", "type": "cell-based"}, "[23]": {"molecular_target": "Eukaryotic translation initiation factor 2-alpha kinase 3 (Homo sapiens) (UniProt Q9NZJ5)", "sequence (Q9NZJ5 whole entry)": "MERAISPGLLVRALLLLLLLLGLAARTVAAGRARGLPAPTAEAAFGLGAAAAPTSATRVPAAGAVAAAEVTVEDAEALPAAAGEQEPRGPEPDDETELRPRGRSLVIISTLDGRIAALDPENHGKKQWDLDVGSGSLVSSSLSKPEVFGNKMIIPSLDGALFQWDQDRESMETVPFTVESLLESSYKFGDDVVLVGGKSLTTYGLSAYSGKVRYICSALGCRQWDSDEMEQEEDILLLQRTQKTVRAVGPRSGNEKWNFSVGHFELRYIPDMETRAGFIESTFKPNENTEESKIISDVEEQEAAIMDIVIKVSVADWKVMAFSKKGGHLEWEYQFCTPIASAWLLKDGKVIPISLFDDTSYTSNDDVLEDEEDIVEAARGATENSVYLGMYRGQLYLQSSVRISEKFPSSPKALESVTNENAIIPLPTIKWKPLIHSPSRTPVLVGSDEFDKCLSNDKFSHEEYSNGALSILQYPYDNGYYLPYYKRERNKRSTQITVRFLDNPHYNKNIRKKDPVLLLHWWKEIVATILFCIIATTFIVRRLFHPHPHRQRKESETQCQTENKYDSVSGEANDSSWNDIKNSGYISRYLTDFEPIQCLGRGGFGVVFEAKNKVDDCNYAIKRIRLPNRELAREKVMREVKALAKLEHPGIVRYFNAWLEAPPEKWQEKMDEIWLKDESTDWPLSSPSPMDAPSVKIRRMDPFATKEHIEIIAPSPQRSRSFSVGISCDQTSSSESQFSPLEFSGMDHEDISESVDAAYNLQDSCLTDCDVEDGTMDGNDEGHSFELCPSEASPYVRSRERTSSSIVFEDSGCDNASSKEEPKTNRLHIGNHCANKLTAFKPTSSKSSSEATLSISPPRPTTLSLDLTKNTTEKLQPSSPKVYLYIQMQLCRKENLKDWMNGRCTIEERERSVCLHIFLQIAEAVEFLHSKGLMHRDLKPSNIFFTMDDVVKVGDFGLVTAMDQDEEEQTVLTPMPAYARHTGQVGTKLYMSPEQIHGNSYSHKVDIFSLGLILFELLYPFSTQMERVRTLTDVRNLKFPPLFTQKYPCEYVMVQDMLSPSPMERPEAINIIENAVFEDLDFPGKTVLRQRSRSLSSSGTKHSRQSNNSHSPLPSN", "assay": "Inhibition of PEK in human SKCO1 cells at 1 uM after 4 hrs using biotin labeled DLKPSNIFFTMDDVVK probe by mass-spectrometric analysis relative to control", "type": "cell-based"}, "[24]": {"molecular_target": "Phosphatidylinositol 5-phosphate 4-kinase type-2 gamma (Homo sapiens) (UniProt Q8TBX8)", "sequence (Q8TBX8 whole entry)": "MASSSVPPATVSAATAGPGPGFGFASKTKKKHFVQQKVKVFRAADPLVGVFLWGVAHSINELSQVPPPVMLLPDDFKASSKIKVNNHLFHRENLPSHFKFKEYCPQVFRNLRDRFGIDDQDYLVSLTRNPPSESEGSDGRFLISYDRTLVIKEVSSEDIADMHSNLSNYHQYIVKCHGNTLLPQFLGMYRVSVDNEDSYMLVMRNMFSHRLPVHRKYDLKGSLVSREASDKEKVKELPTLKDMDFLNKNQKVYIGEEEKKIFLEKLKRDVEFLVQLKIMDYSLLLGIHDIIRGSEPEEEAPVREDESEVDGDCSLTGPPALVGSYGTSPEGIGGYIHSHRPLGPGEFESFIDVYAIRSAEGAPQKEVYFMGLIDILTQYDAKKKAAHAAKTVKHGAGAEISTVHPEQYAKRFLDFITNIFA", "assay": "Inhibition of PIP4K2C in human SKCO1 cells at 1 uM after 4 hrs using biotin labeled TLVIKEVSSEDIADMHSNLSNYHQYIVK probe by mass-spectrometric analysis relative to control", "type": "cell-based"}, "[25]": {"molecular_target": "Dual specificity mitogen-activated protein kinase kinase 2 (Homo sapiens) (UniProt P36507)", "sequence (P36507 whole entry, the tested form may be a part)": "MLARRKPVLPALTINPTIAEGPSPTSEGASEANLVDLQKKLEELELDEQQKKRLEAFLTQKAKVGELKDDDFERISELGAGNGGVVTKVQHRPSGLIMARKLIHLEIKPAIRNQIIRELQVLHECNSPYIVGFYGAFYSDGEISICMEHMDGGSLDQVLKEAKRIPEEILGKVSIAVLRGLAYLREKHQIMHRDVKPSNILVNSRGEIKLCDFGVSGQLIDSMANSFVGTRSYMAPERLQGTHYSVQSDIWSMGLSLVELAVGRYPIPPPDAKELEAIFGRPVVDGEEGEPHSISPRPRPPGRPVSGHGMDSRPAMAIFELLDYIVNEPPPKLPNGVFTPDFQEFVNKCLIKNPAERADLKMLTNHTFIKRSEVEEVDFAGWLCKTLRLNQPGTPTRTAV", "assay": "Inhibition of full length human MEK2 (1 to 400 residues) expressed in mammalian expression system assessed as enzyme activity at 1 uM by KINOMEScan assay relative to control", "set-up": "scale not given: the % may be the effect or the level left", "procedure,_shortened": "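In vitro ATP-site competition binding assay (KinomeScan) across a panel of 456 kinases. Compound was tested at 1 and 10 μM. The read-out is the binding inhibition score relative to control.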"}, "[26]": {"molecular_target": "Serine/threonine-protein kinase 36 (Homo sapiens) (UniProt Q9NRP7)", "assay": "Inhibition of human STK36 (1 to 271 residues) expressed in bacterial expression system assessed as enzyme activity at 10 uM by KINOMEScan assay relative to control", "set-up": "scale not given: the % may be the effect or the level left", "procedure,_shortened": "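In vitro ATP-site competition binding assay across a panel of 456 kinases, with compound tested at 1 and 10 μM.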"}}, "note": "Active and inactive are the calls of the source. The calls are words filed in the database; no cut-off is given here."}
{"smiles": "C=CC(=O)Nc1ccccc1Nc1nc(Nc2ccc(N3CCN(CCOCCOCCOCCNC(=O)CCCC[C@@H]4SC[C@@H]5NC(=O)N[C@@H]54)CC3)cc2)ncc1Cl", "values": [{"measurement": "Activity", "setting": "[1]", "result": "Active"}, {"measurement": "Activity", "setting": "[2]", "result": "Active"}, {"measurement": "Activity", "setting": "[3]", "result": "Active"}, {"measurement": "Activity", "setting": "[4]", "result": "Active"}, {"measurement": "Activity", "setting": "[5]", "result": "Active"}, {"measurement": "Activity", "setting": "[6]", "result": "Active"}, {"measurement": "Activity", "setting": "[7]", "result": "Active"}, {"measurement": "Activity", "setting": "[8]", "result": "Active"}, {"measurement": "Activity", "setting": "[9]", "result": "Active"}, {"measurement": "Activity", "setting": "[10]", "result": "Active"}, {"measurement": "Activity", "setting": "[11]", "result": "Active"}, {"measurement": "Activity", "setting": "[12]", "result": "Active"}, {"measurement": "Activity", "setting": "[13]", "result": "Active"}, {"measurement": "Activity", "setting": "[14]", "result": "Active"}, {"measurement": "Activity", "setting": "[15]", "result": "Active"}, {"measurement": "Activity", "setting": "[16]", "result": "Active"}, {"measurement": "Activity", "setting": "[17]", "result": "Active"}, {"measurement": "Activity", "setting": "[18]", "result": "Active"}, {"measurement": "Activity", "setting": "[19]", "result": "Active"}, {"measurement": "Activity", "setting": "[20]", "result": "Active"}, {"measurement": "Activity", "setting": "[21]", "result": "Active"}, {"measurement": "Activity", "setting": "[22]", "result": "Active"}]}
{"smiles": "COc1cc(O)c2c(c1)/C=C/C[C@H](O)[C@H](O)C(=O)/C=C\\C[C@H](C)OC2=O", "values": [{"measurement": "inhibition", "setting": "[23]", "result": -10, "unit": "%"}, {"measurement": "inhibition", "setting": "[24]", "result": 16.8, "unit": "%"}, {"measurement": "Activity", "setting": "[25]", "result": 0.75, "unit": "%"}, {"measurement": "Activity", "setting": "[26]", "result": 0.95, "unit": "%"}]}
